This passage reports MIC and viability results from ChEMBL document CHEMBL1275278, “Synthesis and pharmacological evaluation of clubbed isopropylthiazole derived triazolothiadiazoles, triazolothiadiazines and mannich bases as potential antimicrobial and antitubercular agents” (Eur J Med Chem, 2010).

≈ marks a conversion by molar mass, not a printed value.

For series [1], the system named is Mycobacterium tuberculosis. The series is described as follows: Antimycobacterial activity against Mycobacterium tuberculosis H37Rv after 21 days by broth dilution assay. The settings on record: 504 h. The class given is functional. The method, boiled down: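 Frozen culture in Middlebrook 7H9 broth with 10% albumin-dextrose-catalase and 0.2% glycerol, thawed and diluted in broth to 10⁵ cfu/mL. Compounds dissolved in DMSO, twofold diluted in broth; final DMSO 1.3%. Tubes inoculated, incubated at 37 °C. Growth compared visually against drug-free and drug- and inoculum-free controls and isoniazid. MIC = lowest concentration inhibiting ≥99% of the starting bacterial population.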
On the technique in general: Broth dilution looks for growth in wells or tubes with falling amounts of substance.

The subject of series [2] is Bacillus subtilis. Description: Antibacterial activity against Bacillus subtilis ATCC 60511 after 24 hrs by broth microdilution method. The class given is functional. The settings on record: ATCC 60511, 24 h. The method, boiled down: (§1)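 Broth dilution in Mueller-Hinton broth. Tubes inoculated at 10⁵ cfu/mL and incubated 37 °C for 24 h. MIC taken as lowest concentration completely inhibiting growth. Media and media-plus-DMSO growth controls; ciprofloxacin and norfloxacin as reference standards.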

Series [3] can be described thus: Cytotoxicity against human A549 cells assessed as cell viability at 250 uM by MTT assay relative to control. The settings on record: read-out: Activity. Format: cell-based. The method, boiled down:
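A549 lung adenocarcinoma cells grown with fetal bovine serum. Compounds held as 10 mM DMSO stocks at −20 °C and diluted in culture medium before treatment (50–250 µM). Viability read by MTT assay against untreated cells and DMSO vehicle control. Two experiments, each with triplicate readings.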
On the technique in general: Tetrazolium dyes change colour on reduction, which living cells bring about.

For series [4], the system named is Enterococcus faecalis. The series is described as follows: Antibacterial activity against Streptococcus faecalis ATCC 14506 after 24 hrs by broth microdilution method. The class given is functional. The following applies: ATCC 14506, 24 h. The essentials:
as §1

The test system of series [5] is Staphylococcus aureus. Description: Antibacterial activity against Staphylococcus aureus ATCC 11632 after 24 hrs by broth microdilution method. The class given is functional. The following applies: ATCC 11632, 24 h. The method, boiled down: as §1
Series [6] relates to Klebsiella pneumoniae. Description: Antibacterial activity against Klebsiella pneumoniae ATCC 10031 after 24 hrs by broth microdilution method. The class given is functional. The settings on record: ATCC 10031, 24 h. The method, boiled down:
as §1

Series [7] has as its system Pseudomonas aeruginosa. Description: Antibacterial activity against Pseudomonas aeruginosa ATCC 10145 after 24 hrs by broth microdilution method. The class given is functional. The settings on record: ATCC 10145, 24 h. The essentials: as §1
Series [8] has as its system Escherichia coli. The series is described as follows: Antibacterial activity against Escherichia coli ATCC 10536 after 24 hrs by broth microdilution method. Format: functional. The settings on record: ATCC 10536, 24 h. The method, boiled down:
as §1

Series [9] concerns Saccharomyces cerevisiae. Description: Antifungal activity against Saccharomyces cerevisiae ATCC 9763 after 24 hrs by broth microdilution method. Format: functional. The following applies: ATCC 9763, 24 h.
Series [10] deals with Aspergillus niger. The series is described as follows: Antifungal activity against Aspergillus niger ATCC 6275 after 24 hrs by broth microdilution method. The following applies: ATCC 6275, 24 h. The class given is functional.
In series [11] the test system is Candida tropicalis. Description: Antifungal activity against Candida tropicalis ATCC 1369 after 24 hrs by broth microdilution method. Format: functional. The settings on record: ATCC 1369, 24 h.

The MIC is the smallest concentration in the dilution series that meets the test's criterion for growth inhibition. Regarding `COc1ccc(C2=Nn3c(nnc3-c3nc(C(C)C)cs3)SC2)cc1`, the minimum inhibitory concentration (MIC) is 4 µg/mL (≈ 10.8 µM) in series [1]; 8 µg/mL (≈ 21.5 µM) in series [2]; 4 µg/mL (≈ 10.8 µM) in series [4]; 8 µg/mL (≈ 21.5 µM) in series [5]; 16 µg/mL (≈ 43.1 µM) in series [6]; 8 µg/mL (≈ 21.5 µM) in [7]. Also, the MIC was found to be 16 µg/mL (≈ 43.1 µM) in [8], 16 µg/mL (≈ 43.1 µM) in [9], 16 µg/mL (≈ 43.1 µM) in series [10] and 31.2 µg/mL (≈ 84.1 µM) in [11]. Further, the viability at 250 µM in series [3] came out at 50%.
As for `CC(C)c1csc(-c2nn(CN3CCN(C)CC3)c(=S)n2/N=C/c2ccc(N(C)C)cc2)n1`, the minimal inhibitory concentration (MIC) worked out at 4 µg/mL (≈ 8.25 µM) in [1]; 8 µg/mL (≈ 16.5 µM) in series [2]; 4 µg/mL (≈ 8.25 µM) in [4]; 31.2 µg/mL (≈ 64.5 µM) in series [5]; 4 µg/mL (≈ 8.25 µM) in series [6]; 31.2 µg/mL (≈ 64.5 µM) in series [7]. Further, the MIC in series [8] amounted to 16 µg/mL (≈ 33 µM); in series [9], 16 µg/mL (≈ 33 µM); in series [10] it was 8 µg/mL (≈ 16.5 µM); in series [11] it was 31.2 µg/mL (≈ 64.5 µM). Also, the viability at 250 µM in [3] came out at 50%.
Take `CC(C)c1csc(-c2n[nH]c(=S)n2NC(=O)c2ccc(O)cc2)n1`: the minimum inhibitory concentration (MIC) stood at 62.5 µg/mL (≈ 173 µM) in series [1]; 31.2 µg/mL (≈ 86.5 µM) in [2]; 62.5 µg/mL (≈ 173 µM) in series [4]; 125 µg/mL (≈ 346 µM) in series [5]; 31.2 µg/mL (≈ 86.5 µM) in series [6]; 31.2 µg/mL (≈ 86.5 µM) in series [7]. The minimal inhibitory concentration (MIC) stood at 31.2 µg/mL (≈ 86.5 µM) in [8], 31.2 µg/mL (≈ 86.5 µM) in series [9], 125 µg/mL (≈ 346 µM) in series [10] and 125 µg/mL (≈ 346 µM) in series [11].
Turning to `CC(C)c1csc(-c2nn(CN3CCN(C)CC3)c(=S)n2/N=C/c2ccccc2Cl)n1`, the minimal inhibitory concentration (MIC) worked out at 31.2 µg/mL (≈ 65.6 µM) in series [1]; 125 µg/mL (≈ 263 µM) in [2]; 31.2 µg/mL (≈ 65.6 µM) in series [4]; 16 µg/mL (≈ 33.6 µM) in [5]; 16 µg/mL (≈ 33.6 µM) in series [6]; 31.2 µg/mL (≈ 65.6 µM) in series [7]. For the same compound, the minimal inhibitory concentration (MIC) came out at 125 µg/mL (≈ 263 µM) in series [8], 125 µg/mL (≈ 263 µM) in series [9], 62.5 µg/mL (≈ 131 µM) in series [10] and 125 µg/mL (≈ 263 µM) in series [11].
As to `COc1cc(C2Nn3c(nnc3-c3nc(C(C)C)cs3)S2)cc(OC)c1OC` (configuration not stated), the minimum inhibitory concentration (MIC) in series [1] came to 62.5 µg/mL (≈ 149 µM); in series [2], 31.2 µg/mL (≈ 74.5 µM); in series [4], 31.2 µg/mL (≈ 74.5 µM); in series [5], 31.2 µg/mL (≈ 74.5 µM); in series [6] it was 62.5 µg/mL (≈ 149 µM); in series [7], 31.2 µg/mL (≈ 74.5 µM). Besides, the MIC in [8] is 125 µg/mL (≈ 298 µM); in [9], 16 µg/mL (≈ 38.1 µM); in [10], 31.2 µg/mL (≈ 74.5 µM); in series [11], 16 µg/mL (≈ 38.1 µM).
Take `Cc1ccc(C(=O)Nn2c(-c3nc(C(C)C)cs3)n[nH]c2=S)cc1`: the minimum inhibitory concentration (MIC) in series [1] is 31.2 µg/mL (≈ 86.9 µM); in series [2], 62.5 µg/mL (≈ 174 µM); in [4], 125 µg/mL (≈ 348 µM); in series [5], 62.5 µg/mL (≈ 174 µM); in [6] it was 62.5 µg/mL (≈ 174 µM); in series [7] it was 125 µg/mL (≈ 348 µM). For the same compound, the MIC in series [8] was determined as 62.5 µg/mL (≈ 174 µM); in series [9], 62.5 µg/mL (≈ 174 µM); in series [10], 62.5 µg/mL (≈ 174 µM); in series [11] it was 125 µg/mL (≈ 348 µM).
In the case of `COc1cc(/C=N/n2c(-c3nc(C(C)C)cs3)nn(CN3CCOCC3)c2=S)cc(OC)c1OC`, the MIC was 31.2 µg/mL (≈ 60.3 µM) in [1]; 62.5 µg/mL (≈ 121 µM) in series [2]; 62.5 µg/mL (≈ 121 µM) in series [4]; 125 µg/mL (≈ 241 µM) in [5]; 16 µg/mL (≈ 30.8 µM) in series [6]; 62.5 µg/mL (≈ 121 µM) in [7]. The minimal inhibitory concentration (MIC) in series [8] was 125 µg/mL (≈ 241 µM); in series [9], 125 µg/mL (≈ 241 µM); in series [10], 62.5 µg/mL (≈ 121 µM); in series [11], 62.5 µg/mL (≈ 121 µM).
For the compound `CC(C)c1csc(-c2nnc3sc(S)nn23)n1`, the minimum inhibitory concentration (MIC) amounted to 31.2 µg/mL (≈ 110 µM) in series [1]; 16 µg/mL (≈ 56.5 µM) in series [2]; 31.2 µg/mL (≈ 110 µM) in series [4]; 125 µg/mL (≈ 441 µM) in series [5]; 31.2 µg/mL (≈ 110 µM) in [6]; 31.2 µg/mL (≈ 110 µM) in [7]. For the same compound, the minimum inhibitory concentration (MIC) was 62.5 µg/mL (≈ 221 µM) in series [8], 16 µg/mL (≈ 56.5 µM) in series [9], 16 µg/mL (≈ 56.5 µM) in [10] and 8 µg/mL (≈ 28.2 µM) in series [11].
For the compound `CC(C)c1csc(-c2nnc3n2N=C(c2ccccc2)CS3)n1`, the MIC in [1] is 125 µg/mL (≈ 366 µM); in series [2], 62.5 µg/mL (≈ 183 µM); in series [4], 125 µg/mL (≈ 366 µM); in series [5], 125 µg/mL (≈ 366 µM); in series [6] it was 125 µg/mL (≈ 366 µM); in [7], 62.5 µg/mL (≈ 183 µM). Moreover, the MIC worked out at 125 µg/mL (≈ 366 µM) in series [8], 62.5 µg/mL (≈ 183 µM) in [9], 62.5 µg/mL (≈ 183 µM) in series [10] and 125 µg/mL (≈ 366 µM) in series [11].
